Legend:
[1] = Drug concentration in female Lister Hooded pigmented rat lachrymal gland assessed as radioactivity per gram of tissue at 20 mg/kg administered as single dose via gastric gavage measured after 24 hrs by autoradiographic analysis; assay type: ADME, organism-based; parameters: dose 20 mg/kg, dosed compound name [14C]Sunitinib; settings: in vivo, po
Summary of the method: (§1)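 Lister Hooded (pigmented) rats, ca 7-8 weeks old, acclimated 7 days, given [14C]sunitinib L-malate by gastric gavage at 20 mg/kg (15 mg freebase/kg, 100 µCi/kg). One male and one female killed by CO2 at 24, 72, 168 and 336 h. Carcasses frozen in solid CO2/hexane and embedded in frozen cellulose. 30 µm sagittal cryosections were freeze-dried. Tissue radioactivity measured by quantitative whole-body autoradiography against calibration standards, with background subtracted.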

[2] = Drug recovery in urine of female cynomolgus monkey at 6 mg/kg, po administered as single dose during 0 to 336 hrs by liquid scintillation counting; assay type: ADME, organism-based, Macaca fascicularis; parameters: dose 6 mg/kg, dosed compound name [14C]Sunitinib, route oral; settings: in vivo
Spleen = experiment: Drug concentration in female albino rat spleen assessed as radioactivity per gram of tissue at 20 mg/kg administered as single dose via gastric gavage measured after 3 hrs by autoradiographic analysis; assay type: ADME, organism-based; parameters: dose 20 mg/kg, dosed compound name [14C]Sunitinib; settings: in vivo, po
Heart [3] = experiment: Drug concentration in female albino rat heart assessed as radioactivity per gram of tissue at 20 mg/kg administered as single dose via gastric gavage measured after 24 hrs by autoradiographic analysis; assay type: ADME, organism-based; parameters: dose 20 mg/kg, dosed compound name [14C]Sunitinib; settings: in vivo, po
Summary of the method: (§2)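 Sprague Dawley albino rats, ca 7-8 weeks old, dosed once by gastric gavage with [14C]sunitinib L-malate (15 mg freebase/kg, 100 µCi/kg). One male and one female killed by CO2 at 3, 6, 24, 72 and 168 h. Carcasses frozen in solid CO2/hexane, embedded and cut into 30 µm sagittal sections, then freeze-dried. Radioactivity quantified by whole-body autoradiography against standards by regression, background subtracted.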

[4] = Drug recovery in feces of male cynomolgus monkey at 6 mg/kg, po administered as single dose during 0 to 336 hrs by liquid scintillation counting; assay type: ADME, organism-based, Macaca fascicularis; parameters: dose 6 mg/kg, dosed compound name [14C]Sunitinib, route oral; settings: in vivo
[5] = Drug concentration in female albino rat preputial gland assessed as radioactivity per gram of tissue at 20 mg/kg administered as single dose via gastric gavage measured after 72 hrs by autoradiographic analysis; assay type: ADME, organism-based; parameters: dose 20 mg/kg, dosed compound name [14C]Sunitinib; settings: in vivo, po; summary of the method: as §2
Heart [6] = experiment: Drug concentration in male albino rat heart assessed as radioactivity per gram of tissue at 20 mg/kg administered as single dose via gastric gavage measured after 3 hrs by autoradiographic analysis; assay type: ADME, organism-based; parameters: dose 20 mg/kg, dosed compound name [14C]Sunitinib; settings: in vivo, po
Cynomolgus monkey [7] = experiment: Cmax as total radioactivity in female cynomolgus monkey plasma at 6 mg/kg, po administered as single dose by LC/MS/MS analysis; assay type: ADME, organism-based, Macaca fascicularis; parameters: dose 6 mg/kg, dosed compound name [14C]Sunitinib, route oral; settings: in vivo
Summary of the method: (§3)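 Cynomolgus monkeys of both sexes received one oral gavage of [14C]sunitinib L-malate at 6 mg/kg (37 µCi/kg). Femoral-vein blood was taken into heparin from 0.5 to 336 h. Plasma was kept cold and protected from light, then stored at -80 °C. Total radioactivity was by scintillation counting and sunitinib by methanol-extraction LC-MS-MS. Cmax was from raw data, t½ from the log-linear terminal slope, AUC(0-∞) by linear trapezoidal rule.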

Rattus norvegicus [8] = experiment: Apparent terminal half life as total radioactivity in female Sprague-Dawley rat plasma at 5 mg/kg, iv administered as single dose by LC/MS/MS analysis; assay type: ADME, organism-based; parameters: dose 5 mg/kg, dosed compound name [14C]Sunitinib, route intravenous; settings: in vivo
Summary of the method: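 Single dose of [14C]sunitinib L-malate as free base, 50 µCi/kg. IV dose was 5 mg/kg by tail vein in 5 females. Oral dose was 15 mg/kg by gavage in 3 females and 3 males. Total radioactivity was by scintillation counting. […] Cmax was read from raw data, t½ by log-linear regression, AUC by linear trapezoidal rule.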

Cynomolgus monkey [9] = experiment: Cmax as total radioactivity in male cynomolgus monkey plasma at 6 mg/kg, po administered as single dose by LC/MS/MS analysis; assay type: ADME, organism-based, Macaca fascicularis; parameters: dose 6 mg/kg, dosed compound name [14C]Sunitinib, route oral; settings: in vivo; summary of the method: as §3
[10] = Drug concentration in female albino rat thyroid gland assessed as radioactivity per gram of tissue at 20 mg/kg administered as single dose via gastric gavage measured after 6 hrs by autoradiographic analysis; assay type: ADME, organism-based; parameters: dose 20 mg/kg, dosed compound name [14C]Sunitinib; settings: in vivo, po
Stomach = experiment: Drug concentration in female albino rat stomach assessed as radioactivity per gram of tissue at 20 mg/kg administered as single dose via gastric gavage measured after 24 hrs by autoradiographic analysis; assay type: ADME, organism-based; parameters: dose 20 mg/kg, dosed compound name [14C]Sunitinib; settings: in vivo, po
Large intestine = experiment: Drug concentration in female albino rat large intestine assessed as radioactivity per gram of tissue at 20 mg/kg administered as single dose via gastric gavage measured after 6 hrs by autoradiographic analysis; assay type: ADME, organism-based; parameters: dose 20 mg/kg, dosed compound name [14C]Sunitinib; settings: in vivo, po; summary of the method: as §2
Homo sapiens = experiment: Tmax as total radioactivity in human plasma at 50 mg, po administered as single dose measured up to 24 hrs by LC/MS/MS analysis; assay type: ADME, organism-based; parameters: dosed compound name [14C]Sunitinib; settings: in vivo
[11] = Drug concentration in male albino rat uveal tract assessed as radioactivity per gram of tissue at 20 mg/kg administered as single dose via gastric gavage measured after 24 hrs by autoradiographic analysis; assay type: ADME, organism-based; parameters: dose 20 mg/kg, dosed compound name [14C]Sunitinib; settings: in vivo, po
Brain = experiment: Drug concentration in female albino rat brain assessed as radioactivity per gram of tissue at 20 mg/kg administered as single dose via gastric gavage measured after 6 hrs by autoradiographic analysis; assay type: ADME, organism-based; parameters: dose 20 mg/kg, dosed compound name [14C]Sunitinib; settings: in vivo, po
Summary of the method: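 Sprague Dawley (albino) rats, ca 7-8 weeks old, received a single gastric-gavage dose of [14C]sunitinib L-malate at 20 mg/kg (15 mg freebase/kg, 100 µCi/kg). One animal per sex killed by CO2 at 3, 6, 24, 72 and 168 h, then frozen in CO2/hexane. 30 µm sagittal sections were cut and freeze-dried. Radioactivity per gram quantified by whole-body autoradiography using regression against standards. LOQ 0.04–0.06 µg freebase equiv/g.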

Kidney = experiment: Drug concentration in male Lister Hooded pigmented rat kidney assessed as radioactivity per gram of tissue at 20 mg/kg administered as single dose via gastric gavage measured after 168 hrs by autoradiographic analysis; assay type: ADME, organism-based; parameters: dose 20 mg/kg, dosed compound name [14C]Sunitinib; settings: in vivo, po
[12] = Drug concentration in female Lister Hooded pigmented rat thyroid gland assessed as radioactivity per gram of tissue at 20 mg/kg administered as single dose via gastric gavage measured after 24 hrs by autoradiographic analysis; assay type: ADME, organism-based; parameters: dose 20 mg/kg, dosed compound name [14C]Sunitinib; settings: in vivo, po; summary of the method: as §1
Rattus norvegicus [13] = experiment: Total drug recovery in male Sprague-Dawley rat at 15 mg/kg, po administered as single dose during 0 to 72 hrs by liquid scintillation counting; assay type: ADME, organism-based; parameters: dose 15 mg/kg, dosed compound name [14C]Sunitinib, route oral; settings: in vivo
Rattus norvegicus [14] = experiment: Tmax as total radioactivity in female Sprague-Dawley rat plasma at 15 mg/kg, po administered as single dose by LC/MS/MS analysis; assay type: ADME, organism-based; parameters: dose 15 mg/kg, dosed compound name [14C]Sunitinib, route oral; settings: in vivo
Small intestine [15] = experiment: Drug concentration in male albino rat small intestine assessed as radioactivity per gram of tissue at 20 mg/kg administered as single dose via gastric gavage measured after 24 hrs by autoradiographic analysis; assay type: ADME, organism-based; parameters: dose 20 mg/kg, dosed compound name [14C]Sunitinib; settings: in vivo, po
Small intestine [16] = experiment: Drug concentration in male Lister Hooded pigmented rat small intestine assessed as radioactivity per gram of tissue at 20 mg/kg administered as single dose via gastric gavage measured after 72 hrs by autoradiographic analysis; assay type: ADME, organism-based; parameters: dose 20 mg/kg, dosed compound name [14C]Sunitinib; settings: in vivo, po
Blood = experiment: Drug concentration in male albino rat blood assessed as radioactivity per gram of tissue at 20 mg/kg administered as single dose via gastric gavage measured after 6 hrs by autoradiographic analysis; assay type: ADME, organism-based; parameters: dose 20 mg/kg, dosed compound name [14C]Sunitinib; settings: in vivo, po
[17] = Drug recovery in urine of male Sprague-Dawley rat at 15 mg/kg, po administered as single dose during 0 to 72 hrs by liquid scintillation counting; assay type: ADME, organism-based; parameters: dose 15 mg/kg, dosed compound name [14C]Sunitinib, route oral; settings: in vivo
Lung = experiment: Drug concentration in male albino rat lung assessed as radioactivity per gram of tissue at 20 mg/kg administered as single dose via gastric gavage measured after 24 hrs by autoradiographic analysis; assay type: ADME, organism-based; parameters: dose 20 mg/kg, dosed compound name [14C]Sunitinib; settings: in vivo, po
Zone of skin = experiment: Drug concentration in male albino rat abdomen skin assessed as radioactivity per gram of tissue at 20 mg/kg administered as single dose via gastric gavage measured after 24 hrs by autoradiographic analysis; assay type: ADME, organism-based; parameters: dose 20 mg/kg, dosed compound name [14C]Sunitinib; settings: in vivo, po
Cynomolgus monkey [18] = experiment: Total drug recovery in male cynomolgus monkey at 6 mg/kg, po administered as single dose during 0 to 336 hrs by liquid scintillation counting; assay type: ADME, organism-based, Macaca fascicularis; parameters: dose 6 mg/kg, dosed compound name [14C]Sunitinib, route oral; settings: in vivo

- Radiolabel recovery [1]: 2.05 ugequiv
- Radiolabel recovery [2]: 6.1%
- Radiolabel recovery (Spleen): 30.72 ugequiv
- Radiolabel recovery (Heart [3]): 0.73 ugequiv
- Radiolabel recovery [4]: 87.3%
- Radiolabel recovery [5]: 0.24 ugequiv
- Radiolabel recovery (Heart [6]): 5.58 ugequiv
- Cmax (Cynomolgus monkey [7]): 214 ngequiv/ml
- t1/2 lambda z (Rattus norvegicus [8]): 10.3 h
- Cmax (Cynomolgus monkey [9]): 243 ngequiv/ml
- Radiolabel recovery [10]: 11.23 ugequiv
- Radiolabel recovery (Stomach): 1.21 ugequiv
- Radiolabel recovery (Large intestine): 7.43 ugequiv
- Tmax (Homo sapiens): 8 h
- Radiolabel recovery [11]: 0.13 ugequiv
- Radiolabel recovery (Brain): 0.43 ugequiv
- Radiolabel recovery (Kidney): 0.06 ugequiv
- Radiolabel recovery [12]: 0.64 ugequiv
- Radiolabel recovery (Rattus norvegicus [13]): 85.1%
- Tmax (Rattus norvegicus [14]): 6 h
- Radiolabel recovery (Small intestine [15]): 1.55 ugequiv
- Radiolabel recovery (Small intestine [16]): 0.07 ugequiv
- Radiolabel recovery (Blood): 0.84 ugequiv
- Radiolabel recovery [17]: 8.5%
- Radiolabel recovery (Lung): 0.87 ugequiv
- Radiolabel recovery (Zone of skin): 3.39 ugequiv
- Radiolabel recovery (Cynomolgus monkey [18]): 94.1%
SMILES: CCN(CC)CCNC(=O)c1c(C)[nH]c(/[14CH]=C2\C(=O)Nc3ccc(F)cc32)c1C.O=C(O)C[C@H](O)C(=O)O

From ChEMBL document CHEMBL3525900, “Pharmacokinetics, distribution, and metabolism of [14C]sunitinib in rats, monkeys, and humans” (Drug Metab Dispos, 2012)
